Source: PubChem (Broad Institute)
Rows were chosen to be rich in hits. Some 5.8% of all compounds tested hit in one or more screens of this group.
IDH1 R132H inh – blocks human IDH1 R132H reductase activity | diaphorase/resazurin fluorescence, 60 min | inhibition, % at 10 µM | actives 0.18% (n = 70,000); in the data active means inhibition above about 34%; inconclusive means no clear call, values can overlap the other calls; inactive means below about 11%;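 further: 0% = DMSO and 100% = no enzyme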
Target sequence (O75874 whole entry R132H): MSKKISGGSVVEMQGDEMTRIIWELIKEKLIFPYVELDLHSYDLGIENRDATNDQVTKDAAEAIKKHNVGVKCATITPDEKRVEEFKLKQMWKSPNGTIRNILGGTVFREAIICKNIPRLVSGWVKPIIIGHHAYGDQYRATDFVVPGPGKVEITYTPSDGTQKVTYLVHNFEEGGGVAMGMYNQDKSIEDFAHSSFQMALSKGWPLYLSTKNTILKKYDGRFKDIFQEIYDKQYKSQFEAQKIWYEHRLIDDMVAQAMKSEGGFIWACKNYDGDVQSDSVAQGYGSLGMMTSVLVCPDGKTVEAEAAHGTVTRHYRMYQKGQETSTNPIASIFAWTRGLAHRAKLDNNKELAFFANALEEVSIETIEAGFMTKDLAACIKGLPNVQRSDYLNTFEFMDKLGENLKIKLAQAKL
Tcruzi prolif – inhibitors of T. cruzi proliferation | T. cruzi beta-gal in NIH3T3, GalScreen luminescence, 90 h | inhibition, % at 8.34 µM | actives 5.9% (n = 77,000) | AID 624255;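 active means mean inhibition above about 93%, with at least 55% of replicates each passing it, limit read from the data, passing the limit was not always enough; inconclusive means only one of those two conditions holds; inactive means neither condition holds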
KDM4C inh – blocks human GASC-1 (KDM4C) demethylase activity | Q9H3R0 | GST-KDM4C 2-372, H3K9me3 peptide, LANCE TR-FRET | actives 0.15% (n = 96,000) | AID 720574 | inhibition, % at 12.5 µM;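 active means mean replicate inhibition above about 25%, with at least 55% of replicates also reaching it, limit read from the data, passing the limit was not always enough; inconclusive means only one of those two conditions met; inactive means neither condition met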
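material = GST-tagged GASC-1 (JMJD2C) catalytic fragment, aa 2-372 | amount = enzyme final amount 10 nM | medium = HEPES buffer, pH 7.5, plus ascorbate | also added = H3K9me3 peptide substrate, Fe(II), 2-oxoglutarate | dosing = single dose | times = 30 min demethylation and 1 h detection at room temperature | detection = LANCE TR-FRET | read-out basis = Fall in 671/618 emission ratio as inhibition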
Pf Dd2 inh – P. falciparum Dd2 growth inhibition; SYBR Green, 72 h; stronger effect = lower value; activity change, % at 10 µM; actives 2.3% (n = 94,000); AID 1159554; in the data active means activity change below about -80%; inconclusive means no clear call, values can overlap the other calls
The depositor's hits bear a star; ! = not active in a repeat.

Results for FC(F)(F)c1cccc(CN2[C@@H]3CNC[C@H]2[C@@H]3c2ccc(-c3cccnc3)cc2)c1 ?
KDM4C inh: -0.1; Pf Dd2 inh: -84.2*

How did CCC(=O)N1CCC2(CC1)CN(Cc1cc(F)ccc1F)[C@H](CO)c1[nH]c3cc(OC)ccc3c12 do in these assays?
KDM4C inh: -0.5; Pf Dd2 inh: -87.4*

How did Cc1ccc(S(=O)(=O)N(C)C[C@@H]2OCCCC[C@@H](C)Oc3ccc(NC(=O)NC4CCCCC4)cc3C(=O)N([C@@H](C)CO)C[C@@H]2C)cc1 do in these assays?
Tcruzi prolif: 61.2; KDM4C inh: -0.1; Pf Dd2 inh: -86.3*

Results for O=C(Cn1c(=O)oc2ccccc21)Nc1sc2c(c1C(=O)O)CCCC2 ?
IDH1 R132H inh: -0.4

How did C[C@@H]1CN([C@H](C)CO)C(=O)c2cccc(NC(=O)CCCCCC(=O)Nc3ccccc3N)c2O[C@@H]1CN(C)C(=O)Nc1ccc2c(c1)OCO2 do in these assays?
KDM4C inh: -1.0; Pf Dd2 inh: -82.0*

How did C[C@@H]1CN([C@H](C)CO)C(=O)c2cc(C#Cc3ccccc3)cnc2O[C@H]1CN(C)C(=O)CCN1CCCCC1 do in these assays?
IDH1 R132H inh: -0.4; Tcruzi prolif: 55.5; KDM4C inh: -0.6; Pf Dd2 inh: -89.8*

What do the screens show for `COc1ccc(CN(C)C[C@@H]2Oc3ccc(NC(=O)Cc4cn(C)c5ccccc45)cc3C(=O)N([C@H](C)CO)C[C@@H]2C)cc1`?
IDH1 R132H inh: -22.7; Tcruzi prolif: 39.3; KDM4C inh: -0.1; Pf Dd2 inh: -32.3

Results for COc1ccc2c3c([nH]c2c1)[C@H](CO)N(S(=O)(=O)c1ccc(C)cc1)CC31CCN(C(=O)Cc2cccnc2)CC1 ?
Pf Dd2 inh: -86.2*

Results for COc1ccc(NC(=O)Nc2ccc3c(c2)C(=O)N([C@@H](C)CO)C[C@H](C)[C@H](CN(C)S(=O)(=O)c2ccc(C)cc2)OCCCC[C@@H](C)O3)cc1 ?
IDH1 R132H inh: 1.0; Tcruzi prolif: 39.1; KDM4C inh: 0.1; Pf Dd2 inh: -86.1*

What do the screens show for `C[C@@H]1CN([C@H](C)CO)C(=O)c2cc(NC(=O)C3CCCCC3)ccc2O[C@@H]1CN(C)Cc1ccc(C(=O)Nc2ccccc2N)cc1`?
Tcruzi prolif: 48.0; KDM4C inh: -0.7; Pf Dd2 inh: -83.3*

How did C[C@@H]1CN([C@@H](C)CO)C(=O)CCCn2cc(nn2)CO[C@@H]1CN(C)C(=O)c1ccc(N2CCN(C)CC2)cc1 do in these assays?
IDH1 R132H inh: 0.9; Tcruzi prolif: 9.3; KDM4C inh: 0.4; Pf Dd2 inh: -16.1

How did COc1ccc(-c2ccccc2[C@H]2[C@@H](CO)N(C(=O)C3CCOCC3)[C@H]2C#N)cc1 do in these assays?
KDM4C inh: -0.8; Pf Dd2 inh: -86.8*

How did OC1[C@H](O)CO[C@@H](OC[C@H]2O[C@@H](OC/C=C/c3ccccc3)[C@H](O)[C@@H](O)[C@@H]2O)[C@H]1O (stereo partly specified) do in these assays?
IDH1 R132H inh: -0.4

What do the screens show for `C[C@H](CO)N1C[C@H](C)[C@@H](CN(C)Cc2ccc(-c3ccccc3)cc2)OCc2ccccc2-c2c(n(C)c3ccccc23)C1=O`?
KDM4C inh: -3.3; Pf Dd2 inh: -91.6*

Results for Cc1c(C(=O)N(C)C)sc2[nH]c(=O)n(-c3ccccc3C(F)(F)F)c(=O)c12 ?
IDH1 R132H inh: 1.9

How did COc1ccc(S(=O)(=O)Nc2ccc3c(c2)C(=O)N([C@@H](C)CO)C[C@H](C)[C@H](CN(C)CC2CCCCC2)OCCCC[C@@H](C)O3)cc1 do in these assays?
Tcruzi prolif: 38.0; KDM4C inh: 1.5; Pf Dd2 inh: -35.9

Results for C[C@@H]1CN([C@@H](C)CO)C(=O)c2cccc(NC(=O)C3CCCCC3)c2O[C@H]1CN(C)Cc1ccc(Oc2ccccc2)cc1 ?
Tcruzi prolif: 103.8; KDM4C inh: 0.5; Pf Dd2 inh: -67.2

What do the screens show for `COc1ccc(OC)c2c(C)cc(Cl)nc12`?
IDH1 R132H inh: -0.6

What do the screens show for `C[C@H](CO)N1C[C@H](C)[C@H](CN(C)CC2CCCCC2)OCCCC[C@H](C)Oc2ccc(NC(=O)CCCCCC(=O)Nc3ccccc3N)cc2C1=O`?
Tcruzi prolif: 89.1; KDM4C inh: 2.8; Pf Dd2 inh: -81.9*

How did CS(=O)(=O)N(CC(=O)O)c1cc(Cl)c(Cl)cc1Cl do in these assays?
IDH1 R132H inh: 0.0

How did C[C@@H]1CCCCO[C@@H](CN(C)Cc2ccc(Cl)c(Cl)c2)[C@H](C)CN([C@H](C)CO)C(=O)c2cc(NC(=O)C3CCCCC3)ccc2O1 do in these assays?
IDH1 R132H inh: -0.1; Tcruzi prolif: 84.2; KDM4C inh: 2.2; Pf Dd2 inh: -83.5*

What do the screens show for `COc1ccc2c3c(n(C)c2c1)[C@@H](CO)N(S(=O)(=O)c1ccc(C)cc1)CC31CCN(S(=O)(=O)c2ccc(C)cc2)CC1`?
KDM4C inh: 2.1; Pf Dd2 inh: -84.9*

How did C[C@H](CO)N1C[C@H](C)[C@@H](CN(C)Cc2ccncc2)OCCCC[C@H](C)Oc2ccc(NS(=O)(=O)c3cccs3)cc2C1=O do in these assays?
IDH1 R132H inh: 19.2; Tcruzi prolif: 21.1; KDM4C inh: 0.9; Pf Dd2 inh: 1.5

Results for COC(=O)c1cc(OC)c(OC)cc1NC(=O)COc1ccc(Cl)cc1Br ?
IDH1 R132H inh: 0.0

How did N#C[C@@H]1[C@H](c2ccc(C3=CCCCC3)cc2)[C@H](CO)N1S(=O)(=O)c1ccccc1 do in these assays?
Tcruzi prolif: 89.9; KDM4C inh: 5.2; Pf Dd2 inh: -14.2

How did C[C@@H]1CN([C@@H](C)CO)C(=O)c2cc(NC(=O)C3CCCCC3)ccc2O[C@@H]1CN(C)Cc1ccc(C(=O)Nc2ccccc2N)cc1 do in these assays?
Tcruzi prolif: 74.7; KDM4C inh: -2.5; Pf Dd2 inh: -88.5*

How did C[C@H](CO)N1C[C@H](C)[C@H](CN(C)Cc2ccc(C(=O)Nc3ccccc3N)cc2)Oc2ccc(NC(=O)Cc3ccccc3)cc2CC1=O do in these assays?
KDM4C inh: -2.1; Pf Dd2 inh: -87.4*

How did C[C@@H]1CN([C@@H](C)CO)C(=O)c2cc(NC(=O)Nc3ccc(C(F)(F)F)cc3)ccc2O[C@@H](C)CCCCO[C@@H]1CN(C)S(=O)(=O)c1ccccc1 do in these assays?
Tcruzi prolif: 76.1; KDM4C inh: 1.0; Pf Dd2 inh: -43.9

Results for CC(C)CC#Cc1ccc([C@H]2[C@H](CO)N3CCCCN(C(=O)c4ccc5c(c4)OCO5)C[C@@H]23)cc1 ?
Tcruzi prolif: 83.8; KDM4C inh: -1.2; Pf Dd2 inh: -28.5

What do the screens show for `C[C@@H]1CN([C@H](C)CO)C(=O)c2cc(C#Cc3cccc(F)c3)cnc2O[C@@H]1CN(C)C(=O)C1CCCCC1`?
Tcruzi prolif: 115.4; KDM4C inh: -1.4; Pf Dd2 inh: -87.9*

What do the screens show for `Cc1cc(C)c(C(=O)Nc2ccc(S(=O)(=O)Nc3cc(C)nc(C)n3)cc2)c(C)c1`?
IDH1 R132H inh: 0.4

How did C[C@@H]1CN([C@@H](C)CO)C(=O)c2cc(C#Cc3cccc(F)c3)cnc2O[C@@H]1CN(C)C(=O)C1CCCCC1 do in these assays?
IDH1 R132H inh: 0.1; Tcruzi prolif: 121.7; KDM4C inh: 0.2; Pf Dd2 inh: -85.8*

Results for COc1ccc2c3c([nH]c2c1)[C@H](CO)N(Cc1ccccc1)CC31CCN(CC2CC2)CC1 ?
KDM4C inh: 1.1; Pf Dd2 inh: -92.5*
